Series [1] concerns the target T1, human MRGPRX1 (Homo sapiens, UniProt Q96LB2). It counts as cell-based. The following applies: for agonist type at human MRGPRX1: HTS hits, FLIPR calcium 4 Assay Kit; for ligand efficiency (LE): human MRGPRX1 agonists; for fold decrease in agonist potency as compared to 5a: relative to 5a; for agonist activity at MRGPRX1: at concentrations up to 100 μM. A digest of the protocol: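 HEK293 cells stably expressing human MrgprX1 were plated at 25,000 cells/well and grown 2 days. They were loaded with 2 μM Fluo 4AM and 1% Trypan Red in HBSS for 50 min at 37°C, then equilibrated 10 min at room temperature. Serial dilutions in HBSS were added, with BAM 8–22 as positive and HBSS as negative control. FLIPR imaging ran 2 min; read-out was maximum minus minimum fluorescence.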

Series [2] deals with HVA Ca2+ currents in human MRGPRX1-expressing DRG neurons. It counts as cell-based, mouse. The following applies: DRG neurons from MrgprX1 mice.
Series [3] can be described thus: Metabolic stability in mouse liver microsomes. It counts as in vitro ADME.
The target in series [4] is T2, mouse MRGPRC11 (Mus musculus, UniProt Q8CIP3).
T2 sequence (Q8CIP3 1-322): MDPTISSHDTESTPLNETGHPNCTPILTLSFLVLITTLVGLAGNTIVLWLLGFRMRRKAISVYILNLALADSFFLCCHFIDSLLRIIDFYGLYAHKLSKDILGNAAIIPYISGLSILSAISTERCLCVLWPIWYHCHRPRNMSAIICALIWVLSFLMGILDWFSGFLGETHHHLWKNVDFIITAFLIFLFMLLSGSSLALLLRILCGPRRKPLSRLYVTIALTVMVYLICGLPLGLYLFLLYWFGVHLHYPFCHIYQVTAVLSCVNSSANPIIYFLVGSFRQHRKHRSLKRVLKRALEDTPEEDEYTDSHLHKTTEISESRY
Briefly: Agonist activity at mouse MRGPRC11. It counts as cell-based. The following applies: even at concentration of 40 μM.

Series [5] has as its system δ-, μ- and κ-opioid receptors. Description: Selectivity of MRGPRX1 agonists over opioid receptors. It counts as binding. The following applies: MRGPRX1 versus δ-.
In series [6] the target is T2, mouse MRGPRC11. The following applies: cited from earlier work.
The subject of a further series is neuropathic pain. The following applies: rodent models of neuropathic pain; cited from earlier work.
The next series relates to rat MRGPRC. The following applies: cited from earlier work.
Series [7] addresses T1, human MRGPRX1. The following applies: cited from earlier work.
In series [8] the test system is mechanical and thermal hyperalgesia. The following applies: intrathecal (spinal cord) injection, rats; cited from earlier work.
The test system is the same in series [9]. The following applies: intrathecal (spinal cord) injection, mice; cited from earlier work.

Entries after “also recorded” stand apart in the source; their conditions may differ. Like-named read-outs stand apart in the source and are kept apart here. Non-standard residues stand in square brackets, D forms with d. Residues, ends and D or L forms follow the SMILES beside them. dPhe(4-guanidino) = N=C(N)Nc1ccc(C[C@@H](N)C(=O)O)cc1 Some results are limits rather than exact numbers.

T1 sequence (Q96LB2 whole entry): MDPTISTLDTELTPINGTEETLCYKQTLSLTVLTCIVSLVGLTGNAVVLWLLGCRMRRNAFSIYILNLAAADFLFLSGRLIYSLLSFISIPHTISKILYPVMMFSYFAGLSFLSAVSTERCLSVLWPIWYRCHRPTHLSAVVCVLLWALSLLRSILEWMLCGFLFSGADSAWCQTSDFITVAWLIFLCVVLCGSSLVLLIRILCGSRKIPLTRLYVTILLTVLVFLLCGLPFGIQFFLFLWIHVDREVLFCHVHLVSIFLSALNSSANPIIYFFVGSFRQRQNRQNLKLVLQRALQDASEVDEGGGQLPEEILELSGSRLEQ

For `COc1cc(CNc2ccc(C(=N)N)cc2)ccc1OCc1ccccc1` [Compound 5a, 4-(4-(Benzyloxy)-3-methoxybenzylamino)benzimidamide], at human MRGPRX1 [1], the “agonist type at human MRGPRX1” value was “full agonists” and the “ligand efficiency (LE)” value is 0.32–0.33. Besides, the “inhibitory effect on HVA Ca2+ currents” value in series [2] (bath application of 10 μM) is “inhibited HVA Ca^2+ currents”.
As to `COc1cc(CNc2cccc(C(=N)N)c2)ccc1OCc1ccccc1` [Compound 5b, 3-(4-(Benzyloxy)-3-methoxybenzylamino)benzimidamide], the “fold decrease in agonist potency as compared to 5a” value (from here on “fold decrease in agonist potency”) at human MRGPRX1 [1] was found to be 6 fold.
For the compound `COc1cc(CNc2ccccc2C(=N)N)ccc1OCc1ccccc1` [Compound 5c, 2-(4-(Benzyloxy)-3-methoxybenzylamino)benzimidamide], at human MRGPRX1 [1], the “agonist activity at MRGPRX1” value is reported as “negligible agonist activity” and the “fold decrease in agonist potency” value was over 100 fold. Besides, the “inhibitory effect on HVA Ca2+ currents” value in series [2] (bath application of 10 μM) is recorded as “no inhibitory effects”.
On to `COc1cc(CNc2ccc(C(=N)N)cc2)ccc1OCc1cccnc1` [Compound 5d, 4-(3-Methoxy-4-(pyridin-3-ylmethoxy)benzylamino)benzimidamide], for which the “fold decrease in agonist potency” value at human MRGPRX1 [1] was found to be 10 fold.
`CCCCS(=O)(=O)Nc1cc(C)ccc1Oc1ccc(C(=N)N)cc1` [Compound 11a, 4-(2-(Butylsulfonamido)-4-methylphenoxy)benzimidamide]: at human MRGPRX1 [1], the “agonist type at human MRGPRX1” value was “full agonists” and the “ligand efficiency (LE)” value is listed as 0.32–0.33.
With `COc1ccccc1S(=O)(=O)Nc1ccc(C)cc1Oc1ccc2c(N)nccc2c1` [Compound 16, N-(2-(1-Aminoisoquinolin-6-yloxy)-4-methylphenyl)-2-methoxybenzenesulfonamide], the half-life in series [3] was under 15 min. Further, the “activity against mouse MRGPRC11” value on mouse MRGPRC11 [4] is “inactive”. In addition, in series [5], the “selectivity over all three opioid receptors” value was at least 50 fold.
For `COc1ccccc1S(=O)(=O)Nc1ccc(C)cc1Oc1ccc2sc(N)nc2c1` [Compound 19, N-(2-(2-Aminobenzo[d]thiazol-5-yloxy)-4-methylphenyl)-2-methoxybenzenesulfonamide], the “agonist activity at MRGPRX1” value on human MRGPRX1 [1] is listed as “negligible agonist activity; also recorded: no agonist activity”.
Regarding `NC(=O)[C@H](Cc1ccccc1)NC(=O)[C@H](N)Cc1ccc(N=C(N)N)cc1` [JHU-58] (H-[dPhe(4-guanidino)]-Phe-NH2), the “agonist activity at mouse MRGPRC11” value at mouse MRGPRC11 [6] was “full agonist activity”. For the same compound, in the series on neuropathic pain, the “analgesic effects” value was “exhibits analgesic effects”. In addition, in the series on rat MRGPRC, the “agonist activity at rat MRGPRC” value is “full agonist activity”. Also, the “agonist activity at human MRGPRX1” value on human MRGPRX1 [7] (introduction) is “negligible agonist activity”.
For the compound BAM8-22, the “agonist activity at mouse MRGPRC11” value at mouse MRGPRC11 [6] is “full agonist activity”. Moreover, the “effect on mechanical and thermal hyperalgesia” value was “attenuate both mechanical and thermal hyperalgesia” in [8]; “attenuate both mechanical and thermal hyperalgesia” in series [9]. The “inhibitory effect on HVA Ca2+ currents” value in [2] (bath application of 5 μM) is given as “inhibited HVA Ca^2+ currents”. For the same compound, the “agonist activity at rat MRGPRC” value in the series with rat MRGPRC is “full agonist activity”. In addition, at human MRGPRX1 [7], the “agonist activity at human MRGPRX1” value is given as “full agonist activity”.

(Values after article PMC10079166 (Journal of medicinal chemistry, 2019).)
